Experimental data: ChEMBL document CHEMBL1140076, “Discovery and labeling of high-affinity 3,4-diarylpyrazolines as candidate radioligands for in vivo imaging of cannabinoid subtype-1 (CB1) receptors” (J Med Chem, 2008)

Tests used:
Cannabinoid receptor 1 = Cannabinoid receptor 1 (Homo sapiens, UniProt P21554); assay: Binding affinity to human CB1 receptor by [35S]GTPgammaS binding assay; type: functional
Cannabinoid receptor 2 = Cannabinoid receptor 2 (Homo sapiens, UniProt P34972); assay: Binding affinity to human CB2 receptor by [35S]GTPgammaS binding assay; type: functional
Outline: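 Recombinant human CB2 membranes (7 µg/well) in buffer with 100 mM NaCl, 5 mM MgCl2, 1 mM EDTA, 50 mM HEPES, 10 µM GDP, 100 µM DTT, 0.01% BSA. Incubation 45 min at 30 °C, then filtration and scintillation counting. Nonspecific binding with 20 µM GTPγS. IC50 converted to Ki by Cheng-Prusoff; triplicates.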

[1] = Biodistribution in cynomolgus monkey brain striatum assessed as standardized uptake value at 65 GBq/umol, iv after 48 mins; type: ADME, organism-based, Macaca fascicularis; settings: in vivo, 0.8 h
Outline: (§1)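 Anesthetized cynomolgus monkeys (3.4, 4.8 kg; ketamine/xylazine i.m., head in stereotactic frame). [11C] radioligand given as i.v. bolus over about 5 s: 56–100 MBq, 0.33–0.81 µg carrier. Brain scanned on ECAT EXACT HR for 93 min. Regions defined on a monkey brain atlas. Decay-corrected activity expressed as %SUV (% injected activity per g tissue × body weight).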

Pons [2] = assay: Biodistribution in cynomolgus monkey brain pons assessed as standardized uptake value at 65 GBq/umol, iv after 24 mins; type: ADME, organism-based, Macaca fascicularis; settings: in vivo, 0.4 h; outline: as §1
[3] = Biodistribution in cynomolgus monkey plasma assessed as unchanged drug level at 65 GBq/umol, iv after 45 mins; type: ADME, organism-based, Macaca fascicularis; settings: read-out: Activity
Outline: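 Venous blood (1 mL) taken 5, 15, 30 and 45 min after i.v. radioligand in anesthetized monkey. Plasma (0.5 mL) mixed with MeCN containing carrier standard and centrifuged at 2000 × g for 1 min. Supernatant counted, then analyzed by reverse-phase radio-HPLC with a MeCN/0.01 M H3PO4 gradient. Parent expressed as % of plasma radioactivity.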

[4] = Biodistribution in cynomolgus monkey brain striatum assessed as standardized uptake value at 56 GBq/umol, iv after 1.5 mins; type: ADME, organism-based, Macaca fascicularis; settings: in vivo, 0.025 h; outline: as §1
[5] = Biodistribution in cynomolgus monkey brain striatum assessed as standardized uptake value at 56 GBq/umol, iv after 90 mins; type: ADME, organism-based, Macaca fascicularis; settings: in vivo, 1.5 h; outline: as §1
[6] = Biodistribution in cynomolgus monkey brain striatum assessed as standardized uptake value at 78 GBq/umol, iv after 30 mins; type: ADME, organism-based, Macaca fascicularis; settings: in vivo, 0.5 h; outline: as §1
[7] = Biodistribution in cynomolgus monkey brain striatum assessed as standardized uptake value at 78 GBq/umol, iv after 90 mins; type: ADME, organism-based, Macaca fascicularis; settings: in vivo, 1.5 h; outline: as §1
Pons [8] = assay: Biodistribution in cynomolgus monkey brain pons assessed as standardized uptake value at 78 GBq/umol, iv after 24 mins; type: ADME, organism-based, Macaca fascicularis; settings: in vivo, 0.4 h; outline: as §1
Pons [9] = assay: Biodistribution in cynomolgus monkey brain pons assessed as standardized uptake value at 78 GBq/umol, iv after 90 mins; type: ADME, organism-based, Macaca fascicularis; settings: in vivo, 1.5 h; outline: as §1
Brain [10] = assay: Biodistribution in 1 mg/kg, iv N-(4-fluorobenzyl)-4-(3-(piperidin-1-yl)-1H-indol-1-ylsulfonyl)benzamide pretreated cynomolgus monkey brain assessed as standardized uptake value at […], iv after 15 mins; type: ADME, organism-based, Macaca fascicularis; design: dose 1 mg/kg, route intravenous; settings: in vivo, 0.25 h
Brain [11] = assay: Biodistribution in 1 mg/kg, iv N-(4-fluorobenzyl)-4-(3-(piperidin-1-yl)-1H-indol-1-ylsulfonyl)benzamide pretreated cynomolgus monkey brain assessed as standardized uptake value at […], iv after 90 mins; type: ADME, organism-based, Macaca fascicularis; design: dose 1 mg/kg, route intravenous; settings: in vivo, 1.5 h
Histamine H2 receptor = Histamine H2 receptor (Homo sapiens, UniProt P25021); assay: Displacement of [3H]tiotidine from human cloned histamine H2 receptor
Histamine H3 receptor = Histamine H3 receptor (Homo sapiens, UniProt Q9Y5N1); assay: Displacement of [3H]alpha methyl histamine from human cloned histamine H3 receptor
[12] = target: 5-hydroxytryptamine receptor 2A (Homo sapiens, UniProt P28223); assay: Displacement of [3H]ketanserin from human cloned 5HT2A receptor
5-hydroxytryptamine receptor 2A, sequence (P28223 whole entry): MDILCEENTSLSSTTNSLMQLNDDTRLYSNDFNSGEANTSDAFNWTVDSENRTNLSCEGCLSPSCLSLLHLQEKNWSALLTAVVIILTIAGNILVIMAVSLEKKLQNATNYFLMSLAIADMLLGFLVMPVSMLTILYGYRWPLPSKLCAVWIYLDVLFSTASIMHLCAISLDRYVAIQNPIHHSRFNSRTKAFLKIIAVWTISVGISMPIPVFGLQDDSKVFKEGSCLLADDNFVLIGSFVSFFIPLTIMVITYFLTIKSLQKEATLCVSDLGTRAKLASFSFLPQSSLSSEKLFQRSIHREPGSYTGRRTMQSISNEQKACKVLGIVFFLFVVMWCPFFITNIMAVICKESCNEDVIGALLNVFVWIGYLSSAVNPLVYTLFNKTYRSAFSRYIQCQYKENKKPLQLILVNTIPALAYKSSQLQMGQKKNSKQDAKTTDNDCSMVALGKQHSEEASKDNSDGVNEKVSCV

Cannabinoid receptor 2, sequence (P34972 whole entry): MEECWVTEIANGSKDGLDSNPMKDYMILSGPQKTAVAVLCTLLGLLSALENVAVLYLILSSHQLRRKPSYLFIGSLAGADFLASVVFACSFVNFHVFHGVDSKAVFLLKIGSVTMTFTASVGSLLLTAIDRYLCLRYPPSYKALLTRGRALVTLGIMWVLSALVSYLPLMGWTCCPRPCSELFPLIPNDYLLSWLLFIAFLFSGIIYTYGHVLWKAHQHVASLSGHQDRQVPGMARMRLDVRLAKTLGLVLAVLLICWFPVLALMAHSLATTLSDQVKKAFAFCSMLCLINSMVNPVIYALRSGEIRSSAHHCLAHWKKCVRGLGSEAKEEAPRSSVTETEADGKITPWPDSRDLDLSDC
Cannabinoid receptor 1, sequence (P21554 whole entry): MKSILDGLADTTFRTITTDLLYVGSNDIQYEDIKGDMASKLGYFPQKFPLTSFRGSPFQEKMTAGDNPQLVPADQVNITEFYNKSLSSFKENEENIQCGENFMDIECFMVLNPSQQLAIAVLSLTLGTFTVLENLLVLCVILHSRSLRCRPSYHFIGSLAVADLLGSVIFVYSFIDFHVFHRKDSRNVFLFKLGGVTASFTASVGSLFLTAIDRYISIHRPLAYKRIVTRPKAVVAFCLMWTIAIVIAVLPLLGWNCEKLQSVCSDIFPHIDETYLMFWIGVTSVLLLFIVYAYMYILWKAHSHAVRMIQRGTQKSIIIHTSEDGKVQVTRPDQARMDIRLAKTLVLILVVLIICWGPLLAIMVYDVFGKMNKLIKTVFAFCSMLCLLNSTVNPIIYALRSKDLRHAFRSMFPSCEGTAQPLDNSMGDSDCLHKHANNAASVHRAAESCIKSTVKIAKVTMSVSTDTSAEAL
Histamine H3 receptor, sequence (Q9Y5N1 whole entry): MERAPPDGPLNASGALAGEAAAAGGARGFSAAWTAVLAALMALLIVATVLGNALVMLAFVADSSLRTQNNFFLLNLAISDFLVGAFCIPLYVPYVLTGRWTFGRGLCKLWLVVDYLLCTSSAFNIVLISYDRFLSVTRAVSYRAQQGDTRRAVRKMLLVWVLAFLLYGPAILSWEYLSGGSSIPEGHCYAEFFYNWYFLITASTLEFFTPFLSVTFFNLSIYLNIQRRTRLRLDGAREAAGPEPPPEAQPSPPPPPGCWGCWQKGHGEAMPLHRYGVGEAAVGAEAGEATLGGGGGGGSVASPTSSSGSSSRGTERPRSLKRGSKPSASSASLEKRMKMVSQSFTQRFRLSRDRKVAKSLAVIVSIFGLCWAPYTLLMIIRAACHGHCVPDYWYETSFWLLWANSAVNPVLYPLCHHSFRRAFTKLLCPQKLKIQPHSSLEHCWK
Histamine H2 receptor, sequence (P25021 whole entry): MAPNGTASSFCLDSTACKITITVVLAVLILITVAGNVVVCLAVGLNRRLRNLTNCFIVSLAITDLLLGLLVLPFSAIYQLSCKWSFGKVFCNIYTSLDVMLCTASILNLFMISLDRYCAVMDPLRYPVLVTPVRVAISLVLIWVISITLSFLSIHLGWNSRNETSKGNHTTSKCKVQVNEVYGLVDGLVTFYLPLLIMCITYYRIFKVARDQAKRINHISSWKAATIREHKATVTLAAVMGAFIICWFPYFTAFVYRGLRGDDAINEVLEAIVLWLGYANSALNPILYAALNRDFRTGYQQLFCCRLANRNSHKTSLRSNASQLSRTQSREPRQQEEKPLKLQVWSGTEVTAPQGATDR

| SMILES | IC50 (Cannabinoid receptor 1) [nM] | Ki (Cannabinoid receptor 1) [nM] | IC50 (Cannabinoid receptor 2) [nM] | Ki (Cannabinoid receptor 2) [nM] | also measured |
| --- | --- | --- | --- | --- | --- |
| N/C(=N\S(=O)(=O)c1ccc(I)cc1)N1C[C@H](c2ccccc2)C(c2ccc(Cl)cc2)=N1 | 1.9 | 0.3 | > 33000 | > 5000 | – |
| N#Cc1ccc(S(=O)(=O)/N=C(\N)N2C[C@@H](c3ccccc3)C(c3ccc(Cl)cc3)=N2)cc1 | 100 | 16.9 | > 33000 | > 5000 | – |
| N#[11C]c1ccc(S(=O)(=O)/N=C(\N)N2C[C@H](c3ccccc3)C(c3ccc(Cl)cc3)=N2)cc1 | – | – | – | – | Drug uptake [1]: 200%; Drug uptake (Pons [2]): 125%; remaining at 0.75 h [3]: 50% |
| N#[11C]c1ccc(S(=O)(=O)/N=C(\N)N2C[C@@H](c3ccccc3)C(c3ccc(Cl)cc3)=N2)cc1 | – | – | – | – | Drug uptake [4]: 280%; Drug uptake [5]: 95% |
| N#[11C]c1ccc(S(=O)(=O)/N=C(\N)N2CC(c3ccccc3)C(c3ccc(Cl)cc3)=N2)cc1 (racemic) | – | – | – | – | Drug uptake [6]: 220%; Drug uptake [7]: 180%; Drug uptake (Pons [8]): 150%; Drug uptake (Pons [9]): 124%; Drug uptake (Brain [10]): 175%; Drug uptake (Brain [11]): 85% |
| N/C(=N\S(=O)(=O)c1ccc(I)cc1)N1C[C@@H](c2ccccc2)C(c2ccc(Cl)cc2)=N1 | 104 | 17.4 | > 33000 | > 5000 | – |
| N#Cc1ccc(S(=O)(=O)/N=C(\N)N2C[C@H](c3ccccc3)C(c3ccc(Cl)cc3)=N2)cc1 | 2.8 | 0.5 | > 33000 | > 5000 | Ki (Histamine H2 receptor): > 10000 nM; Ki (Histamine H3 receptor): > 10000 nM; Ki [12]: > 7710 nM |
